Laboratory results: ChEMBL document CHEMBL1649392, “Synthesis of substituted 3-amino-N-phenyl-1H-indazole-1-carboxamides endowed with antiproliferative activity” (Eur J Med Chem, 2011)

Tests used:
Format in all cases: functional
[1] = Antiproliferative activity against human […] cells after 48 hrs by sulforhodamine B assay
How it was run: (§1)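 NCI 60-cell-line panel covering nine cancer types (leukemia, non-small cell lung, colon, CNS, melanoma, ovarian, renal, prostate, breast). Compounds were first tested at a single dose, then in a five-dose screen (series starting 0.01, 0.1 …) if they met NCI threshold criteria. Reported per line: GI50 (molar concentration inhibiting 50% net growth), TGI (total growth inhibition) and LC50 (50% net cell death).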

[2] = test system: T47D; experiment: Antiproliferative activity against human T47D cells after 48 hrs by sulforhodamine B assay
How it was run: (§2)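 NCI 60-cell-line panel screen: single dose 10 µM first, then 5-dose testing (0.01, 0.1, … molar series). For each line, GI50 is the molar concentration giving 50% inhibition of net cell growth, TGI gives total inhibition of net growth, and LC50 gives 50% net cell death. Method follows the NCI DTP protocol.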

[3] = test system: TK-10; experiment: Antiproliferative activity against human TK10 cells after 48 hrs by sulforhodamine B assay; conditions: TK-10, 48 h; how it was run: as §2
[4] = test system: SF-539; experiment: Antiproliferative activity against human SF539 cells after 48 hrs by sulforhodamine B assay; conditions: SF-539, 48 h; how it was run: as §1
[5] = test system: DU-145; experiment: Antiproliferative activity against human DU145 cells after 48 hrs by sulforhodamine B assay; conditions: DU-145, 48 h; how it was run: as §1
[6] = test system: HCC 2998; experiment: Antiproliferative activity against human HCC2998 cells after 48 hrs by sulforhodamine B assay; conditions: HCC 2998, 48 h; how it was run: as §1
[7] = test system: HCT-15; experiment: Antiproliferative activity against human HCT15 cells after 48 hrs by sulforhodamine B assay; conditions: HCT-15, 48 h; how it was run: as §1
[8] = test system: CAKI-1; experiment: Antiproliferative activity against human Caki1 cells after 48 hrs by sulforhodamine B assay; conditions: CAKI-1, 48 h; how it was run: as §1
[9] = test system: UACC-257; experiment: Antiproliferative activity against human UACC257 cells after 48 hrs by sulforhodamine B assay; conditions: UACC-257, 48 h; how it was run: as §2
[10] = test system: HOP-92; experiment: Antiproliferative activity against human HOP92 cells after 48 hrs by sulforhodamine B assay; conditions: HOP-92, 48 h; how it was run: as §1
[11] = test system: BT-549; experiment: Antiproliferative activity against human BT549 cells after 48 hrs by sulforhodamine B assay; conditions: BT-549, 48 h; how it was run: as §1
[12] = test system: Malme-3M; experiment: Antiproliferative activity against human MALME-3M cells after 48 hrs by sulforhodamine B assay; how it was run: as §1
[13] = test system: SK-MEL-2; experiment: Antiproliferative activity against human SK-MEL-2 cells after 48 hrs by sulforhodamine B assay; conditions: SK-MEL-2, 48 h; how it was run: as §1
[14] = test system: A549; experiment: Antiproliferative activity against human A549 cells after 48 hrs by sulforhodamine B assay; conditions: A549, 48 h; how it was run: as §1
[15] = test system: NCI-H226; experiment: Antiproliferative activity against human NCI-H226 cells after 48 hrs by sulforhodamine B assay; conditions: NCI-H226, 48 h; how it was run: as §1
[16] = test system: OVCAR-5; experiment: Antiproliferative activity against human OVCAR5 cells after 48 hrs by sulforhodamine B assay; conditions: OVCAR-5, 48 h; how it was run: as §1
[17] = test system: PC-3; experiment: Antiproliferative activity against human PC3 cells after 48 hrs by sulforhodamine B assay; conditions: PC-3, 48 h; how it was run: as §1
[18] = test system: ACHN; experiment: Antiproliferative activity against human ACHN cells after 48 hrs by sulforhodamine B assay; how it was run: as §1
[19] = test system: MOLT-4; experiment: Antiproliferative activity against human MOLT4 cells after 48 hrs by sulforhodamine B assay; conditions: MOLT-4, 48 h; how it was run: as §1
[20] = test system: RXF 393; experiment: Antiproliferative activity against human RXF393 cells after 48 hrs by sulforhodamine B assay; conditions: RXF 393, 48 h; how it was run: as §1
[21] = test system: SF-268; experiment: Antiproliferative activity against human SF268 cells after 48 hrs by sulforhodamine B assay; conditions: SF-268, 48 h; how it was run: as §1
[22] = test system: M14; experiment: Antiproliferative activity against human M14 cells after 48 hrs by sulforhodamine B assay; conditions: M14, 48 h; how it was run: as §1
[23] = test system: MDA-MB-231; experiment: Antiproliferative activity against human MDA-MB-231 cells after 48 hrs by sulforhodamine B assay; conditions: MDA-MB-231, 48 h; how it was run: as §1
[24] = test system: SK-OV-3; experiment: Antiproliferative activity against human SKOV3 cells after 48 hrs by sulforhodamine B assay; conditions: SK-OV-3, 48 h; how it was run: as §1
[25] = test system: 786-0; experiment: Antiproliferative activity against human 786-0 cells after 48 hrs by sulforhodamine B assay; conditions: 786-0, 48 h; how it was run: as §1
[26] = test system: COLO 205; experiment: Antiproliferative activity against human COLO205 cells after 48 hrs by sulforhodamine B assay; conditions: COLO 205, 48 h; how it was run: as §1
[27] = Antiproliferative activity against human Hs 578T cells after 48 hrs by sulforhodamine B assay; how it was run: as §1
[28] = test system: UO-31; experiment: Antiproliferative activity against human UO31 cells after 48 hrs by sulforhodamine B assay; conditions: UO-31, 48 h; how it was run: as §2
[29] = test system: EKVX; experiment: Antiproliferative activity against human EKVX cells after 48 hrs by sulforhodamine B assay; how it was run: as §1
[30] = test system: SN12C; experiment: Antiproliferative activity against human SN12C cells after 48 hrs by sulforhodamine B assay; how it was run: as §1
[31] = test system: K562; experiment: Antiproliferative activity against human K562 cells after 48 hrs by sulforhodamine B assay; conditions: K562, 48 h; how it was run: as §1
[32] = test system: U-251; experiment: Antiproliferative activity against human U251 cells after 48 hrs by sulforhodamine B assay; conditions: U-251, 48 h; how it was run: as §2
[33] = read-out: LC50 (the source's name)

Nc1nn(C(=O)Nc2ccc(Cc3ccccc3)cc2)c2ccc(Cl)cc12
GI50 [1]: 2.58 µM | TGI [1]: 46.5 µM | CC50 [1, 33]: > 100 µM | GI50 [2]: 0.0741 µM | LC50 (concentration giving 50% net cell death) [2]: > 100 µM | TGI [2]: 27.6 µM | GI50 [3]: 15.6 µM | TGI [3]: 38.7 µM | CC50 [3, 33]: 96.3 µM | GI50 [4]: 1.51 µM | TGI [4]: 11.5 µM | CC50 [4, 33]: 38.8 µM | GI50 [5]: 10.4 µM | TGI [5]: 28.9 µM | CC50 [5, 33]: 80 µM | GI50 [6]: 0.238 µM | TGI [6]: 1.53 µM | CC50 [6, 33]: > 100 µM | GI50 [7]: 0.0458 µM | LC50 (concentration causing 50% net cell death) [7]: > 100 µM | TGI [7]: > 100 µM | GI50 [8]: 0.217 µM | TGI [8]: > 100 µM | CC50 [8, 33]: > 100 µM | GI50 [9]: 4.92 µM | TGI [9]: > 100 µM | CC50 [9, 33]: > 100 µM | GI50 [10]: 10.7 µM | LC50 [10]: > 100 µM | TGI [10]: 33.7 µM | GI50 [11]: 5.88 µM | TGI [11]: 44 µM | CC50 [11, 33]: > 100 µM | GI50 [12]: 6.69 µM | LC50 (concentration causing 50% net cell death) [12]: > 100 µM | TGI [12]: 54.8 µM | GI50 [13]: 33.6 µM | TGI [13]: > 100 µM | CC50 [13, 33]: > 100 µM | GI50 [14]: 2.52 µM | TGI [14]: > 100 µM | CC50 [14, 33]: > 100 µM | GI50 [15]: 15.4 µM | TGI [15]: 66.7 µM | CC50 [15, 33]: > 100 µM | GI50 [16]: 18.8 µM | TGI [16]: > 100 µM | CC50 [16, 33]: > 100 µM | GI50 [17]: 2.9 µM | TGI [17]: 44.3 µM | CC50 [17, 33]: > 100 µM | GI50 [18]: 0.0468 µM | TGI [18]: 17.4 µM | CC50 [18, 33]: > 100 µM | GI50 [19]: 2.41 µM | TGI [19]: 55.3 µM | CC50 [19, 33]: > 100 µM | GI50 [20]: 13.5 µM | TGI [20]: 31.5 µM | CC50 [20, 33]: 73.4 µM | GI50 [21]: 13 µM | TGI [21]: 47.7 µM | CC50 [21, 33]: > 100 µM | GI50 [22]: 0.0888 µM | TGI [22]: 14 µM | CC50 [22, 33]: > 100 µM | GI50 [23]: 5.33 µM | TGI [23]: 37.6 µM | CC50 [23, 33]: > 100 µM | GI50 [24]: 15.8 µM | TGI [24]: 50.5 µM | CC50 [24, 33]: > 100 µM | GI50 [25]: 3.92 µM | TGI [25]: 28.2 µM | CC50 [25, 33]: 94.4 µM | GI50 [26]: 0.588 µM | LC50 (concentration causing 50% net cell death) [26]: > 100 µM | TGI [26]: 23.8 µM | GI50 [27]: 13.3 µM | TGI [27]: 41.7 µM | CC50 [27, 33]: > 100 µM | GI50 [28]: 3.12 µM | TGI [28]: 84.5 µM | CC50 [28, 33]: > 100 µM | GI50 [29]: 3.19 µM | TGI [29]: 97.6 µM | CC50 [29, 33]: > 100 µM | GI50 [30]: 14.6 µM | TGI [30]: 42.9 µM | CC50 [30, 33]: > 100 µM | GI50 [31]: 0.0357 µM | LC50 (concentration causing 50% net cell death) [31]: > 100 µM | TGI [31]: 14.7 µM | GI50 [32]: 12.5 µM | LC50 (concentration giving 50% net cell death) [32]: 58.4 µM | TGI [32]: 27 µM
